Measurements reported in ChEMBL document CHEMBL4715734, “Discovery of the Potent and Selective M1 PAM-Agonist N-[(3R,4S)-3-Hydroxytetrahydro-2H-pyran-4-yl]-5-methyl-4-[4-(1,3-thiazol-4-yl)benzyl]pyridine-2-carboxamide (PF-06767832): Evaluation of Efficacy and Cholinergic Side Effects” (J Med Chem, 2016).

How the values were obtained:
[1] = target: T1, Muscarinic acetylcholine receptor M3 (Homo sapiens, UniProt P20309); assay: Agonist activity at human recombinant muscarinic M3 receptor stably expressed in CHO cells assessed as increase in intracellular calcium level up to 10 uM incubated for 10 mins by Fluo-8AM dye based FLIPR TETRA method; assay type: cell-based
T1 sequence (P20309 whole entry): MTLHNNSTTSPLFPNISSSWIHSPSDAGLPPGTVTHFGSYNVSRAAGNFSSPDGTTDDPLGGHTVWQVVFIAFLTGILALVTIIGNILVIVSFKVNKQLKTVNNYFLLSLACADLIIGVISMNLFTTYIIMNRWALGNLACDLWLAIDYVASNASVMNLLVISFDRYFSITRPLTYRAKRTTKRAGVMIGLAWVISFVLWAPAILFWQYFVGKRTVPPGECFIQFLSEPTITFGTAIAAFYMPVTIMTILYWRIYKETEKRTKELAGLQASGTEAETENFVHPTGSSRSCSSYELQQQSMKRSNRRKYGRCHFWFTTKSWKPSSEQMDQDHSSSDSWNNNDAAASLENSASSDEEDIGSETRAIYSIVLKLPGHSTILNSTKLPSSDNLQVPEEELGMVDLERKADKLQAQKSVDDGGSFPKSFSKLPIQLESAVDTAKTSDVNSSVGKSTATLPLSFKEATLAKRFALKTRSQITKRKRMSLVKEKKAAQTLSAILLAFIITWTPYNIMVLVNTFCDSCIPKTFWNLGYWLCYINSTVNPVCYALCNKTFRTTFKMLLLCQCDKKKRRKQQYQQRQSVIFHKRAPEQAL

[2] = Toxicity in male rat assessed as increase in food intake at 30 mg/kg, po administered for 14 days; settings: in vivo, 336 h
[3] = Toxicity in male rat assessed as increase in body weight at 10 mg/kg, po administered for 14 days; assay type: organism-based; settings: in vivo, 336 h, time 14 day
Summary of the method: (§1)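 Two-week repeat-dose toxicity study in rats. Oral dosing in 0.5% methylcellulose at 3, 10, 30 (males)/15 (females) mg/kg, N=4/sex/dose. Food intake, body weight gain and histopathology were assessed.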

[4] = Toxicity in male Beagle dog assessed as increase in maximum systolic left ventricular pressure at 3 mg/kg, po observed up to 9 hrs post last dose by telemetry; assay type: organism-based, Canis lupus familiaris; settings: in vivo
Summary of the method: (§2)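 Crossover telemetry study in dogs at three oral doses (0.3, 1 and 3 mg/kg), N=4. Endpoints were blood pressure, maximum systolic left ventricular pressure, LV +dP/dt max, activity, heart rate, and RR, QT and QTc intervals, followed up to 9 h post dose.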

[5] = Toxicity in dog assessed as salivation at 5 mg/kg, po using spray-dried dispersion formulation; assay type: organism-based, Canis lupus familiaris; settings: in vivo
[6] = Toxicity in dog assessed as induction of watery feces at 5 mg/kg, po using spray-dried dispersion formulation; assay type: organism-based, Canis lupus familiaris; settings: in vivo
[7] = Toxicity in male Beagle dog assessed as decrease in QTc interval at 3 mg/kg, po administered as single dose observed upto 9 hrs post last dose by telemetry; assay type: organism-based, Canis lupus familiaris; settings: in vivo; summary of the method: as §2
[8] = Unbound plasma concentration in scopolamine-induced Wistar rat model at 0.1 mg/kg, po measured after 1 hr; assay type: ADME, organism-based; settings: in vivo
[9] = Toxicity in dog assessed as induction of mucoid feces at 15 mg/kg, po using spray-dried dispersion formulation; assay type: organism-based, Canis lupus familiaris; settings: in vivo
[10] = Unbound plasma concentration in amphetamine-induced C57BL/6J mouse model of hyperlocomotion at 3.2 mg/kg, sc measured after 1 hr; assay type: ADME, organism-based; settings: in vivo
Summary of the method: (§3)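 Satellite PK animals from the mouse aLMA study, N=2/dose. Dosed subcutaneously with a solution in 5/15/80 DMSO/Solutol/water. Plasma and brain were sampled at T = 1 h.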

[11] = fCmax in dog at 45 mg/kg, po using spray-dried dispersion formulation; assay type: ADME, organism-based, Canis lupus familiaris; settings: in vivo
[12] = Ratio of fAUC in rat brain to plasma; assay type: ADME, cell-free; settings: brain and plasma, read-out: Ratio AUC
[13] = target: T2, Muscarinic acetylcholine receptor M1 (Homo sapiens) (UniProt P11229); assay: Binding affinity to human muscarinic M1 receptor stably expressed in CHO cells assessed as increase in intracellular calcium level by measuring binding constant measured after 10 mins by Fluo-8AM dye based FLIPR TETRA method; assay type: cell-based; settings: filed as positive allosteric modulator
T2 sequence (whole entry): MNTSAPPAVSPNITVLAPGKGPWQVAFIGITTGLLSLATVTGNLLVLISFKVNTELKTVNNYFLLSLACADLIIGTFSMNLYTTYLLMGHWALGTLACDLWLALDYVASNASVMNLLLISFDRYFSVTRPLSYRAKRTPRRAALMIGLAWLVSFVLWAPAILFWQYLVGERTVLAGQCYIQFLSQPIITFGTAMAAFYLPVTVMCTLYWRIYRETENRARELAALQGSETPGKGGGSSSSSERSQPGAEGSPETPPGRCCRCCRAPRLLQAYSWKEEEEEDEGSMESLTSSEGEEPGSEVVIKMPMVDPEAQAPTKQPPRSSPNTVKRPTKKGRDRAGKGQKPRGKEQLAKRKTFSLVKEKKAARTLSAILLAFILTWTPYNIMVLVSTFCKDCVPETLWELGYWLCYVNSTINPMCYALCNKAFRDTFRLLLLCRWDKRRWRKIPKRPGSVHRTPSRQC

[14] = Toxicity in male Beagle dog assessed as effect on cardiac contractility at 3 mg/kg, po administered as single dose observed upto 9 hrs post last dose by telemetry; assay type: organism-based, Canis lupus familiaris; settings: in vivo; summary of the method: as §2
[15] = target: T1, Muscarinic acetylcholine receptor M3; assay: Positive allosteric modulation of muscarinic M3 receptor (unknown origin) assessed as increase in ACh-induced displacement of [3H]-NMS from M2 receptor
Summary of the method: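 Cell lines expressing M2 or M3 were used for [3H]NMS binding. Inhibition of binding by ACh was measured in the presence of fixed compound concentrations of 10, 3, 1, 0.3, 0.1 and 0 µM.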

[16] = Toxicity in dog assessed as emesis at 45 mg/kg, po using spray-dried dispersion formulation measured after 45 mins; assay type: organism-based, Canis lupus familiaris; settings: in vivo, 0.75 h
Summary of the method: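 Dogs received single escalating oral doses as a spray-dried dispersion (10% drug loading with HPMCAS-M). The dispersion was suspended in 0.5 wt% methylcellulose/0.5 wt% HPMCAS in 20 mM tris buffer, pH 7.4. One dog per sex per dose was used, and clinical signs were recorded.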

[17] = Ratio of fAUC in CD-1 mouse brain to plasma at 1 to 10 mg/kg, sc measured after 2 hrs by LC-MS/MS analysis; assay type: ADME, organism-based; settings: brain and plasma, dose 1-10 mg/kg, read-out: Ratio AUC
[18] = Unbound brain concentration in amphetamine-induced C57BL/6J mouse model of hyperlocomotion at 0.32 mg/kg, sc measured after 1 hr; assay type: ADME, organism-based; settings: in vivo; summary of the method: as §3
[19] = Toxicity in male Beagle dog assessed as effect on heart rate at 3 mg/kg, po observed upto 9 hrs post last dose by telemetry; assay type: organism-based, Canis lupus familiaris; settings: in vivo; summary of the method: as §2
[20] = Toxicity in dog assessed as induction of loose stool at 3 mg/kg, po using spray-dried dispersion formulation; assay type: organism-based, Canis lupus familiaris; settings: in vivo
[21] = Toxicity in female rat assessed as increase in food intake at 15 mg/kg, po administered for 14 days; assay type: organism-based; settings: in vivo, 336 h, time 14 day; summary of the method: as §1
[22] = fCmax in dog at 0.3 mg/kg, po measured after 4 hrs using spray-dried dispersion formulation; assay type: ADME, organism-based, Canis lupus familiaris; settings: in vivo
Summary of the method: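 Dogs from the crossover cardiovascular telemetry study (N=4), dosed orally at 0.3, 1 and 3 mg/kg; unbound Cmax extrapolated from 4 h post-dose in-life plasma samples.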

[23] = Toxicity in rat assessed as histopathological changes at 3 to 30 mg/kg, po administered for 14 days; assay type: organism-based; settings: in vivo, 336 h, dose 3-30 mg/kg, time 14 day; summary of the method: as §1
[24] = Unbound plasma concentration in CD-1 mouse at 1 mg/kg, sc measured after 2 hrs by LC-MS/MS analysis; assay type: ADME, organism-based; settings: in vivo
[25] = Toxicity in male Beagle dog assessed as increase in maximum systolic left ventricular pressure at 1 mg/kg, po observed upto 9 hrs post last dose by telemetry; assay type: organism-based, Canis lupus familiaris; settings: in vivo; summary of the method: as §2
[26] = Toxicity in male Beagle dog assessed as increase in blood pressure at 3 mg/kg, po observed upto 9 hrs post last dose by telemetry; assay type: organism-based, Canis lupus familiaris; settings: in vivo; summary of the method: as §2
[27] = target: T2, Muscarinic acetylcholine receptor M1 (Homo sapiens); assay: Binding affinity to muscarinic M1 receptor (unknown origin) assessed as recruitment of beta-arrestin by Path Hunter assay; assay type: cell-based; settings: CHO, filed as positive allosteric modulator

Activity [1]: Not Active
Cp(f) [8]: 0.9 nM
Cp(f) [10]: 255 nM
fCmax [11]: 952 nM
Kp uu [12]: 0.34
Kb [13]: 5 µM
Activity [15]: Not Active
Kp uu at 2 h [17]: 0.34
Drug uptake(free) [18]: 6.38 nM
fCmax [22]: 41 nM
Cp(f) [24]: 42.1 nM
Ka [27]: 20 µM
Structure (SMILES): Cc1cnc(C(=O)N[C@H]2CCOC[C@@H]2O)cc1Cc1ccc(-c2cscn2)cc1
Activity [2]: Non-Toxic
Activity [3]: Non-Toxic
Activity [4]: Toxic
Activity [5]: Toxic
Activity [6]: Toxic
Activity [7]: Toxic
Activity [9]: Toxic
Activity [14]: Toxic
Activity [16]: Toxic
Activity [19]: 25 bpm
Activity [20]: Toxic
Activity [21]: Non-Toxic
Activity [23]: Non-Toxic
Activity [25]: 8 mmHg
Activity [26]: 7 mmHg
